As usually defined, the EC50 is the concentration giving half of the maximal effect.

Activity calls are given as the source filed them. The calls are words filed in the database; no cut-off is given here.

This is an account of results in ChEMBL document CHEMBL4014306, “Pyrazolopyrimidines as Potent Stimulators for Transient Receptor Potential Canonical 3/6/7 Channels” (J Med Chem, 2017).

Common to all, as to format: cell-based
In experiment [1] the target is T1, Short transient receptor potential channel 6 (Mus musculus, UniProt Q61143).
T1 sequence (Q61143 whole entry): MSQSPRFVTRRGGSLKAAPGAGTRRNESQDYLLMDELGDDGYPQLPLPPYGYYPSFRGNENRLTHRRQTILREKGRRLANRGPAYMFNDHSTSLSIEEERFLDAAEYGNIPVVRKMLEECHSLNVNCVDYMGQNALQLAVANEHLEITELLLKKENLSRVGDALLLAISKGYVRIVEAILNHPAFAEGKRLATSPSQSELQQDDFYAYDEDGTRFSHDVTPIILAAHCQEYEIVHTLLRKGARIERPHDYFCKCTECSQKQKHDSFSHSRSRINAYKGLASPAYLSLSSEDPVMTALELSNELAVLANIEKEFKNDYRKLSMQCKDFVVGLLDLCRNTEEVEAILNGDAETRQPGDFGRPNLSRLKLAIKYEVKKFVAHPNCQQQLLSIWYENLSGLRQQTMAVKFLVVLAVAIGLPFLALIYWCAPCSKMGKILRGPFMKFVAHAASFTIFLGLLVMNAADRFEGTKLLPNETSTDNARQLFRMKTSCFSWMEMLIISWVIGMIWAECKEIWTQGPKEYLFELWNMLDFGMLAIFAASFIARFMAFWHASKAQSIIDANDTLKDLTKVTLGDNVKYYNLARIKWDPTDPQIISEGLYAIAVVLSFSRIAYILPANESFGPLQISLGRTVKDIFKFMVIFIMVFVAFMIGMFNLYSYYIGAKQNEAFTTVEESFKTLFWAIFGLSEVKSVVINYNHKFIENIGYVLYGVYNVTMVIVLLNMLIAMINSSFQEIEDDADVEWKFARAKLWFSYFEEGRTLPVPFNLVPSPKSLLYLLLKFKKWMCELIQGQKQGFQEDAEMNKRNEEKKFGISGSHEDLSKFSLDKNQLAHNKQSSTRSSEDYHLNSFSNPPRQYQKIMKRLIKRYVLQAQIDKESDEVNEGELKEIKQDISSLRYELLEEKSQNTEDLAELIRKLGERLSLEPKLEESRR
Nature of the experiment: (§1) Agonist activity at mouse TRPC6 expressed in HEK293 cells co-expressing Gq11-PLCbeta fused M5 receptor assessed as increase in intracellular calcium level by Fluo-4-AM dye-based fluorescence assay. The method, boiled down:
(§2)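 Stable HEK293 line coexpressing mouse TRPC6 and M5 receptor, held under G418 and hygromycin B. Cells are loaded with Fluo4-AM or Fluo8-AM in 2 mM Ca2+ extracellular solution at pH 7.4 with 2 mM probenecid, and read at 32 °C as ΔF/F0.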
A general note: Calcium assays in cells follow changes in intracellular calcium, usually with a dye or a luminescent sensor.

Experiment [2] has as its target T2, Short transient receptor potential channel 6 (Mus musculus) (UniProt Q61143).
T2 sequence (whole entry): T1 sequence (Q61143 whole entry)
The description is as §1. The method, boiled down: as §2

The species named for another experiment is Rattus norvegicus. As to the kind of experiment: Agonist activity at TRPC6 in rat primary glomerular mesangial cells assessed as increase in intracellular calcium level at 1 uM in presence of TRPC inhibitor […] by Fluo4-AM dye-based fluorescence assay. The method, boiled down:
(§3)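 Rat glomerular mesangial cells, isolated by graded sieving from male Sprague–Dawley rats, collagenase-digested, cultured in RPMI 1640 with 17% FBS. Grown overnight on coverslips, then loaded with 10 μM Fluo4-AM and 0.02% pluronic F-127 for 1 h at 37 °C in 1 mM Ca2+ saline, pH 7.4. Compound at 1 μM. Confocal imaging, ex 488/em 515 nm, read as F/F0. For the 2-APB condition, 30 μM 2-APB for 2 min beforehand and kept during compound application.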

The target of experiment [3] is T3, Short transient receptor potential channel 3 (Rattus norvegicus) (UniProt Q9JMI9).
T3 sequence (whole entry): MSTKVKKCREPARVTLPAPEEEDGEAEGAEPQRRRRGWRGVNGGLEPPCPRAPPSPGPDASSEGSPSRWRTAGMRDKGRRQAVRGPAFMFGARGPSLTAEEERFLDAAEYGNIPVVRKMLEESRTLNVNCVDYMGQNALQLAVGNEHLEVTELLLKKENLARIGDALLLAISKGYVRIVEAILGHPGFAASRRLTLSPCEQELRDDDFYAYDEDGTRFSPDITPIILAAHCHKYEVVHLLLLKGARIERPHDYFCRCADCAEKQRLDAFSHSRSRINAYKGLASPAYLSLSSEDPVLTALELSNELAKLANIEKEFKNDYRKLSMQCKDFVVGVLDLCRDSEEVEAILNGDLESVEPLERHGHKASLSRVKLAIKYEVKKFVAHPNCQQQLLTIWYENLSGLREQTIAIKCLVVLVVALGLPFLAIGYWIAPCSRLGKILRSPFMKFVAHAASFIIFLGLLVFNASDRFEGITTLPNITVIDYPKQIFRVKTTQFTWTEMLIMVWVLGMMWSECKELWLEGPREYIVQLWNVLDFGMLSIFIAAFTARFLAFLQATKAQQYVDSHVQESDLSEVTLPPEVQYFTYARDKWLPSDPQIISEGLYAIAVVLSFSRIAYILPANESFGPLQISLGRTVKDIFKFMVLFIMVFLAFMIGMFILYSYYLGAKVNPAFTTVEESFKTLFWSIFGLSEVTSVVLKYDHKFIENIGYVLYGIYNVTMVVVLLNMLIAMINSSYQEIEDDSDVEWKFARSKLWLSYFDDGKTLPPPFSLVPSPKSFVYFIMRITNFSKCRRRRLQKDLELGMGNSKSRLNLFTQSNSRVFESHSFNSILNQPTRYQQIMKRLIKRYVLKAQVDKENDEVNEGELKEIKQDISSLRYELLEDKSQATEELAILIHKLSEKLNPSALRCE
Nature of the experiment: Agonist activity at TRPC3 in rat primary glomerular mesangial cells assessed as increase in intracellular calcium level at 1 uM in presence of TRPC inhibitor […] by Fluo4-AM dye-based fluorescence assay. In outline:
as §3

Consider `CCOC(=O)N1CCC(c2cc(O)n3nc(C)c(-c4ccc(F)cc4)c3n2)CC1`, for which the EC50 in experiment [1] came out at 7.2 µM. Besides, the Activity entry in experiment [2] was “Dose-dependent effect”.

For the compound `Cc1nn2c(O)cc(C3CCN(C(=O)OCc4ccccc4)CC3)nc2c1-c1ccc(F)cc1`, the result (in the experiment listed under Rattus norvegicus; in experiment [3]) was inactive.
